Data published in ChEMBL document CHEMBL4052694, “Discovery of novel 5-oxa-2,6-diazaspiro[3.4]oct-6-ene derivatives as potent, selective, and orally available somatostatin receptor subtype 5 (SSTR5) antagonists for treatment of type 2 diabetes mellitus” (Bioorg Med Chem, 2017).
≈ marks a conversion by molar mass, not a printed value. Calls of active or inactive are those of the source. The calls are words filed in the database; no cut-off is given here.

Columns and labels:
Mus musculus [1] = assay: Antidiabetic activity in HFD-fed C57BL/6J mouse assessed as decrease in blood glucose level at 10 mg/kg, po pretreated for 1 hr followed by glucose challenge by OGTT; type: functional, organism-based
How it was run: (§1)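 Male C57BL/6J mice on high-fat diet for ten days. Fasted overnight and grouped by weight and blood glucose at 12.5 h. Compound given orally at 1, 3, 10 or 30 mg/kg in 0.5% methylcellulose at 15 h; oral glucose 5 g/kg at 16 h.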

Mus musculus [2] = assay: Antidiabetic activity in HFD-fed C57BL/6J mouse assessed as decrease in blood glucose AUC at 10 mg/kg, po pretreated for 1 hr followed by glucose challenge after 1 hr of compound dosing measured up to 120 mins post glucose challenge by OGTT; type: functional, organism-based; how it was run: as §1
Mus musculus [3] = assay: Toxicity in HFD-fed C57BL/6J mouse assessed as induction of hypoglycemia at 10 mg/kg, po after 1 hr; type: organism-based; settings: in vivo
Mus musculus [4] = assay: Antidiabetic activity in HFD-fed C57BL/6J mouse assessed as increase in insulin secretion at 10 mg/kg, po pretreated for 1 hr followed by glucose challenge by OGTT; type: functional, organism-based
[5] = target: T1, Somatostatin receptor type 5 (Mus musculus, UniProt O08858); assay: Antagonist activity at mouse SSTR5 expressed in CHO cells assessed as inhibition of SST14-induced forskolin-stimulated intracellular cAMP level incubated for 15 mins followed by forskolin stimulation for 30 mins by HTRF assay; type: functional, cell-based
T1 sequence (O08858 whole entry): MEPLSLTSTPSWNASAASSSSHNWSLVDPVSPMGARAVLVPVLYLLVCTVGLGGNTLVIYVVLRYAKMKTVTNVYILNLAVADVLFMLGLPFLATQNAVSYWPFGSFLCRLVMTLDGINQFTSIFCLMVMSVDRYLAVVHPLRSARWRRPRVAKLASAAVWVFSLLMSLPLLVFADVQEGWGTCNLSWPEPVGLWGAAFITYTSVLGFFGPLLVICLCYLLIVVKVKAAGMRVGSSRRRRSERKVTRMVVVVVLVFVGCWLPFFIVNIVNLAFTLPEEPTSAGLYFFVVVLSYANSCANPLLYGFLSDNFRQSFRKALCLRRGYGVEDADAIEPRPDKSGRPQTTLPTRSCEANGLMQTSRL

hERG (KCNH2) = hERG (KCNH2) (Homo sapiens, UniProt Q12809); assay: Inhibition of human ERG expressed in CHO cells assessed as decrease in peak tail current at 30 uM after 5 mins at -80 mV holding potential by patch clamp assay relative to control; type: cell-based; settings: CHO cells expressing human ERG
How it was run: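 hERG-expressing CHO cells grown at 32 °C in Ham's F-12 with 10% FBS and Geneticin. Population patch clamp, perforated with 100 µg/mL amphotericin B. PBS with Ca/Mg outside; 140 mM KCl, 2 mM MgCl2, 1 mM EGTA, 20 mM HEPES pH 7.3 inside. Holding -80 mV, step to 40 mV for 2 s, then -50 mV for 2 s. Peak tail current compared before and after 5 min with compound at 30 µM, n = 4.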

[6] = target: Somatostatin receptor type 5 (Homo sapiens, UniProt P35346); assay: Antagonist activity at human SSTR5 expressed in CHO cells assessed as inhibition of SST14-induced forskolin-stimulated intracellular cAMP level incubated for 15 mins followed by forskolin stimulation for 30 mins by HTRF assay; type: functional, cell-based
[7] = 1-octanol/aqueous buffer solution partition coefficient, log D of the compound at pH 7.4 by UV-vis/HPLC method; type: physicochemical
How it was run: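 Octanol/buffer partition coefficient at pH 7.4, estimated chromatographically by HPLC with UV–vis detection, using conditions adapted from a published method.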

Mus musculus [8] = assay: Antidiabetic activity in HFD-fed C57BL/6J mouse assessed as decrease in blood glucose level at 30 mg/kg, po pretreated for 1 hr followed by glucose challenge by OGTT; type: functional, organism-based; how it was run: as §1
Mus musculus [9] = assay: Antidiabetic activity in HFD-fed C57BL/6J mouse assessed as decrease in blood glucose AUC at 30 mg/kg, po pretreated for 1 hr followed by glucose challenge after 1 hr of compound dosing measured up to 120 mins post glucose challenge by OGTT; type: functional, organism-based; how it was run: as §1
Mus musculus [10] = assay: Antidiabetic activity in HFD-fed C57BL/6J mouse assessed as increase in insulin secretion at 30 mg/kg, po pretreated for 1 hr followed by glucose challenge by OGTT; type: functional, organism-based
[11] = target: Somatostatin receptor type 2 (Homo sapiens) (UniProt P30874); assay: Inhibition of human SSTR2 at 10 uM by radioligand binding assay relative to control
Mus musculus [12] = assay: Toxicity in HFD-fed C57BL/6J mouse assessed as induction of hypoglycemia at 100 mg/kg, po after 1 hr; type: organism-based; settings: in vivo
[13] = Volume of distribution at steady state in ICR mouse at 0.1 mg/kg, iv administered as cassette dose by LC/MS/MS analysis; type: ADME, organism-based; settings: in vivo, read-out: Vdss
How it was run: (§2)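 Non-fasted male ICR mice, 8 weeks old, n = 3, dosed by cassette: 0.1 mg/kg iv, or 1 mg/kg po as a suspension in 0.5% methylcellulose. Plasma deproteinized with acetonitrile and measured by LC/MS/MS. AUC taken over 0–8 h.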

[14] = target: Somatostatin receptor type 4 (Homo sapiens) (UniProt P31391); assay: Inhibition of human SSTR4 at 10 uM by radioligand binding assay relative to control
[15] = Total clearance in ICR mouse at 0.1 mg/kg, iv administered as cassette dose by LC/MS/MS analysis; type: ADME, organism-based; settings: in vivo; how it was run: as §2
Mus musculus [16] = assay: Antidiabetic activity in HFD-fed C57BL/6J mouse assessed as increase in insulin secretion at 100 mg/kg, po pretreated for 1 hr followed by glucose challenge after 1 hr of compound dosing measured up to 120 mins post glucose challenge by OGTT
Mus musculus [17] = assay: Antidiabetic activity in HFD-fed C57BL/6J mouse assessed as decrease in blood glucose level administered po pretreated for 1 hr followed by glucose challenge after 1 hr of compound dosing measured up to 120 mins post glucose challenge by OGTT; type: functional, organism-based; how it was run: as §1
[18] = target: Somatostatin receptor type 3 (Homo sapiens) (UniProt P32745); assay: Inhibition of human SSTR3 at 10 uM by radioligand binding assay relative to control
[19] = Cmax in ICR mouse at 1 mg/kg, po administered as cassette dose by LC/MS/MS analysis; type: ADME, organism-based; set-up: dose 1 mg/kg, route oral; settings: in vivo; how it was run: as §2
[20] = AUC (0 to 8 hrs) in ICR mouse at 1 mg/kg, po administered as cassette dose by LC/MS/MS analysis; type: ADME, organism-based; set-up: dose 1 mg/kg, time < 8 hr, route oral; settings: in vivo; how it was run: as §2
[21] = Oral bioavailability in ICR mouse at 1 mg/kg administered as cassette dose by LC/MS/MS analysis; type: ADME, organism-based; settings: in vivo; how it was run: as §2
[22] = Solubility of the compound in aqueous buffer solution at pH 6.8 after 18 hrs by HPLC analysis; type: physicochemical
How it was run: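 0.4 mg compound in 0.4 mL aqueous buffer, pH 6.8 (Japanese Pharmacopoeia second disintegration fluid). Shaken at 500 rpm at 37 °C for 18 h, then filtered; dissolved concentration measured by HPLC.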

[23] = target: Somatostatin receptor type 1 (Homo sapiens) (UniProt P30872); assay: Inhibition of human SSTR1 at 10 uM by radioligand binding assay relative to control
[24] = Intrinsic clearance in human liver microsomes at 1 uM after 15 to 30 mins in presence of NADPH by LC/MS/MS analysis; type: ADME, microsome; settings: read-out: CLH
How it was run: (§3)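 Liver microsomes at 0.2 mg/mL protein in 50 mM potassium phosphate buffer pH 7.4 with compound at 1 µM. Reaction started with an NADPH-generating system (5 mM MgCl2, 5 mM glucose-6-phosphate, 0.5 mM β-NADP+, 1.5 U/mL G6PDH). Stopped with acetonitrile at 15 and 30 min; analysed by LC/MS/MS. Metabolic velocity taken from the slope of concentration versus time.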

[25] = Intrinsic clearance in mouse liver microsomes at 1 uM after 15 to 30 mins in presence of NADPH by LC/MS/MS analysis; type: ADME, microsome; settings: read-out: CLH; how it was run: as §3
Mus musculus [26] = assay: Antidiabetic activity in HFD-fed C57BL/6J mouse assessed as decrease in blood glucose AUC at 100 mg/kg, po pretreated for 1 hr followed by glucose challenge after 1 hr of compound dosing measured up to 120 mins post glucose challenge by OGTT; type: functional, organism-based
How it was run: (§4)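 Male C57BL/6J mice on high-fat diet for ten days. Fasted from morning and grouped by weight and blood glucose at 4 h. Vehicle (0.5% methylcellulose) or compound given orally at 5.5 h; oral glucose 5 g/kg given 1 h later.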

Mus musculus [27] = assay: Antidiabetic activity in HFD-fed SSTR5 knockout C57BL/6J mouse assessed as decrease in blood glucose level administered po pretreated for 1 hr followed by glucose challenge after 1 hr of compound dosing measured up to 120 mins post glucose challenge by OGTT; type: functional, organism-based
Mus musculus [28] = assay: Antidiabetic activity in HFD-fed C57BL/6J mouse assessed as decrease in blood glucose level at 100 mg/kg, po pretreated for 1 hr followed by glucose challenge after 1 hr of compound dosing measured up to 120 mins post glucose challenge by OGTT; type: functional, organism-based; how it was run: as §4
[29] = Tmax in ICR mouse at 1 mg/kg, po administered as cassette dose by LC/MS/MS analysis; type: ADME, organism-based; settings: in vivo; how it was run: as §2

Chain of Somatostatin receptor type 5 (Homo sapiens, UniProt P35346) (P35346 whole entry): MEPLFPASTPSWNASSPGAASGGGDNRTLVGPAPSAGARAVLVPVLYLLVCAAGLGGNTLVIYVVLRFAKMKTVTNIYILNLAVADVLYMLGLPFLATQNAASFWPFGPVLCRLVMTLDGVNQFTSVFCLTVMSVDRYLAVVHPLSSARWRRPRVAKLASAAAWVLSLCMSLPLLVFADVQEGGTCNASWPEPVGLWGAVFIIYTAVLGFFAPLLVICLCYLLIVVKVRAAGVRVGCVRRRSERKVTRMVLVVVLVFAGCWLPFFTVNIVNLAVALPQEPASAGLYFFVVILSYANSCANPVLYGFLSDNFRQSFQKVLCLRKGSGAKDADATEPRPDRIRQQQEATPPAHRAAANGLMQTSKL
Chain of hERG (KCNH2) (Q12809 whole entry): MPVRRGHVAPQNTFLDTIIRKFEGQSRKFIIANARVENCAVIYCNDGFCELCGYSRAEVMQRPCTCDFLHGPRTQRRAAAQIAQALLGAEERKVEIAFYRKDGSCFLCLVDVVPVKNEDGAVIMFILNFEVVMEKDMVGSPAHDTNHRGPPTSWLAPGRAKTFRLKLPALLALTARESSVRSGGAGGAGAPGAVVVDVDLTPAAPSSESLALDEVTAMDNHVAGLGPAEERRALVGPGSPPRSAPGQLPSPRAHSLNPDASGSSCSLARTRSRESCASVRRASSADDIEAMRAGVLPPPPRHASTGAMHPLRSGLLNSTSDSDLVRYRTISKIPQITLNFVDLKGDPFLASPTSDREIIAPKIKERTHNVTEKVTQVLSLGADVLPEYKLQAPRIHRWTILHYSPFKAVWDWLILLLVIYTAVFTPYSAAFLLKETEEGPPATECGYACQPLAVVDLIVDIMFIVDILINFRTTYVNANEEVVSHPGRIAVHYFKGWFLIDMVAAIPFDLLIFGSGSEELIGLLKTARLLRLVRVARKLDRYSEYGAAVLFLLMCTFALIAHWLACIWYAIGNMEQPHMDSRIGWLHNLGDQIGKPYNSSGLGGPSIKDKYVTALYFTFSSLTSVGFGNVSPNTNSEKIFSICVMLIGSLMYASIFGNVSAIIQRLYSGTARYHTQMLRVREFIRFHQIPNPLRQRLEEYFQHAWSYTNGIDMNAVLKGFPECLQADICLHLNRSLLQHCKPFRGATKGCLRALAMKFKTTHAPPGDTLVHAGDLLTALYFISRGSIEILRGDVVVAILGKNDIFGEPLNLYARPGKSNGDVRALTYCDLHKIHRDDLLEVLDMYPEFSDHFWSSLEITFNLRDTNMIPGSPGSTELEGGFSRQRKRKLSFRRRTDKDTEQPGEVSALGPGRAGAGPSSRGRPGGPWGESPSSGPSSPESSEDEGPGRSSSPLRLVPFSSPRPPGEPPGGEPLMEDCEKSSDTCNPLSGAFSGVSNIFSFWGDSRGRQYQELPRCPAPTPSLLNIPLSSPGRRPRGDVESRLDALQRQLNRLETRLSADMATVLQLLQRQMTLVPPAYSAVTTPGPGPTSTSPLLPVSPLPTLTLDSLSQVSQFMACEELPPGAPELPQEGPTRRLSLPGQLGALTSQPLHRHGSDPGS
Chain of Somatostatin receptor type 2 (Homo sapiens) (P30874 whole entry): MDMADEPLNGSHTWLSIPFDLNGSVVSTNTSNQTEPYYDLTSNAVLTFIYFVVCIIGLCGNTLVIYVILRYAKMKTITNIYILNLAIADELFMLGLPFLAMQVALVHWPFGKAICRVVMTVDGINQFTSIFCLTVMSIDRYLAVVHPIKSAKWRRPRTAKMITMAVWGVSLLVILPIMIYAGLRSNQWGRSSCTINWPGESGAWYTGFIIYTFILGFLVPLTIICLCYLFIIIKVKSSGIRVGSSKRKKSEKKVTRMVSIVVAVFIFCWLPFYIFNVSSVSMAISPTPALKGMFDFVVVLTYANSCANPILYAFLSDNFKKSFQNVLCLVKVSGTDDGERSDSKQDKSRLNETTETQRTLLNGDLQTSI
Chain of Somatostatin receptor type 4 (Homo sapiens) (P31391 whole entry): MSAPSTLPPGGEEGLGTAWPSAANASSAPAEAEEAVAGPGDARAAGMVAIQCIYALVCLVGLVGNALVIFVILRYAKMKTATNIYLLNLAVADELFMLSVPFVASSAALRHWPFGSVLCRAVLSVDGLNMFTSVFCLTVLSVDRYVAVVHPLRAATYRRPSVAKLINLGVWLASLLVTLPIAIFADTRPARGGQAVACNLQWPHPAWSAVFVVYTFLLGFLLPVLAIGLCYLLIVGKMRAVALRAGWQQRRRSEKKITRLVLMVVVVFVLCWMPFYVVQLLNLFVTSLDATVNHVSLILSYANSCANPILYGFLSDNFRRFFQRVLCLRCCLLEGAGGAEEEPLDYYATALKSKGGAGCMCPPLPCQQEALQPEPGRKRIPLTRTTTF
Chain of Somatostatin receptor type 1 (Homo sapiens) (P30872 whole entry): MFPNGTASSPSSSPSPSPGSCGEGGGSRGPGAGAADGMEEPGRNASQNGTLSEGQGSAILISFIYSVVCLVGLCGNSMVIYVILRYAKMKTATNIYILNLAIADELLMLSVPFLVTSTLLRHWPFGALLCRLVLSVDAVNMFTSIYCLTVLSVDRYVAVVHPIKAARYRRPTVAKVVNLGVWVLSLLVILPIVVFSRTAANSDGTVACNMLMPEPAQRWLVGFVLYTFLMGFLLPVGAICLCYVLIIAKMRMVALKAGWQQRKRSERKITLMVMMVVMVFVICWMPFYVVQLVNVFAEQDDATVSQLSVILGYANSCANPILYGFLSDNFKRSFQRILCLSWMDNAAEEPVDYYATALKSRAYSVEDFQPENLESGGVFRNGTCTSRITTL
Chain of Somatostatin receptor type 3 (Homo sapiens) (P32745 whole entry): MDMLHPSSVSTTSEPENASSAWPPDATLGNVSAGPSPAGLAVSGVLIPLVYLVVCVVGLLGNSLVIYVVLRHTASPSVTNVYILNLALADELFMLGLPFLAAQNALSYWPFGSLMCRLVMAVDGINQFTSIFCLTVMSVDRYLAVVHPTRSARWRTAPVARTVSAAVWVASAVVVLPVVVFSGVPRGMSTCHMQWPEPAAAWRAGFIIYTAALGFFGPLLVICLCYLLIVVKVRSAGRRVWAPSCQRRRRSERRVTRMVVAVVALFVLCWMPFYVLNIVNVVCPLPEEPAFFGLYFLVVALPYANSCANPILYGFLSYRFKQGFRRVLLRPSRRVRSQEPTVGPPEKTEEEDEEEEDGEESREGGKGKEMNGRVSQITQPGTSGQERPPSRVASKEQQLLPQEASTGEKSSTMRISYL

For `COc1ccc(Cl)cc1C(=O)NCCc1ccc(S(=O)(=O)NC(=O)NC2CCCCC2)cc1` [GLYBURIDE], the Activity (Mus musculus [1]) was “Active”, the Activity (Mus musculus [2]) was “Active” and the Activity (Mus musculus [3]) was “Toxic”. For the same compound, the Activity (Mus musculus [4]) was “Active”.

`CCOc1cc(CN2CC3(CC(c4ccc(C(=O)O)cc4C)=NO3)C2)cc(OCC)c1-c1ccc(F)cc1` gave an IC50 [5] of 21 nM, an inhibition at 5 min, 30 µM (hERG (KCNH2)) of 18% and an IC50 [6] of 140 nM. For the same compound, the logD [7] was 3.5.

With `Cn1c(=O)cc(N2CCC[C@@H](N)C2)n(Cc2ccccc2C#N)c1=O` the Activity (Mus musculus [8]) was “Active”, the Activity (Mus musculus [9]) was “Active” and the Activity (Mus musculus [10]) was “Active”.

In the case of `CCOc1cc(CN2CC3(CC(N4CCC(C(=O)O)CC4)=NO3)C2)cc(OCC)c1-c1ccc(F)cc1`, the inhibition [11] is reported as 8%, the Activity (Mus musculus [12]) is reported as “Non-Toxic” and the Vd [13] is reported as 3.05 L/kg. For the same compound, the inhibition [14] was 10%, the clearance [15] was 29.3 mL/min/kg and the Activity (Mus musculus [16]) was “Active”. The inhibition at 5 min, 30 µM (hERG (KCNH2)) was 5.6%, the Activity (Mus musculus [17]) was “Dose-dependent effect” and the inhibition [18] was 14%. The Cmax [19] was 74.8 ng/mL, the AUC(0-t) at 8 h [20] was 332 ng·h/mL and the bioavailability [21] was 58%. The solubility at 18 h [22] was 260 µg/mL (≈ 508 µM), the inhibition [23] was 11% and the microsomal CLint at 1 µM [24] was under 10 µL/min/mg. The microsomal CLint at 1 µM [25] was 19 µL/min/mg, the Activity (Mus musculus [26]) was “Active” and the Activity (Mus musculus [27]) was “inactive”. The Activity (Mus musculus [28]) was “Active” and the Tmax [29] was 2 h.

Work on `CCOc1cc(CN2CC3(CC(c4ccc(C(=O)O)cc4Cl)=NO3)C2)cc(OCC)c1-c1ccc(F)cc1` yielded an IC50 [5] of 31 nM, an inhibition at 5 min, 30 µM (hERG (KCNH2)) of 40% and an IC50 [6] of 46 nM. For the same compound, the logD [7] was 3.5.

`CCOc1cc(CN2CC3(CC(c4ccc(C(=O)O)cn4)=NO3)C2)cc(OCC)c1-c1ccc(F)cc1` gave an IC50 [5] of 20 nM and an IC50 [6] of 61 nM.

With `CCOc1cc(CN2CC3(CC(CCC(=O)O)=NO3)C2)cc(OCC)c1-c1ccc(F)cc1` the IC50 [5] was 220 nM and the IC50 [6] was 3200 nM.

For `CCOc1cc(CN2CC3(CC([C@H]4CC[C@H](C(=O)O)CC4)=NO3)C2)cc(OCC)c1-c1ccc(F)cc1`, the IC50 [5] was 38 nM, the inhibition at 5 min, 30 µM (hERG (KCNH2)) was 15% and the IC50 [6] was 30 nM. The logD [7] was 3.2.

For `CCOc1cc(CN2CC3(CC(c4ccc(CC(=O)O)cc4)=NO3)C2)cc(OCC)c1-c1ccc(F)cc1`, the IC50 [5] was 74 nM and the IC50 [6] was 220 nM.

With `CCOc1cc(CN2CC3(CC(N4CCC(C(=O)O)C4)=NO3)C2)cc(OCC)c1-c1ccc(F)cc1` (centres undefined) the IC50 [5] was 48 nM, the inhibition at 5 min, 30 µM (hERG (KCNH2)) was 17% and the IC50 [6] was 190 nM. The logD [7] was 2.9.
